Results taken from ChEMBL document CHEMBL3232844, “Synthesis and structure activity relationships of schweinfurthin indoles” (2014).

How the values were obtained:
Type in all cases: functional
CCRF-CEM = assay: Cytotoxicity against human CCRF-CEM cells
NCI-H23 = assay: Cytotoxicity against human NCI-H23 cells
Outline: (§1)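 Tested in a 60-cell-line human tumor panel screen; the read-out is growth inhibition, reported as GI50 for each cell line.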

[1] = Cytotoxicity against human NCI-ADR-RES cells; outline: as §1
[2] = Cytotoxicity against human UACC257 cells
Outline: (§2)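 Cell line run as part of the 60-cell-line screening panel; growth inhibition was reported as a GI50 for each line.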

NCI-H322M = assay: Cytotoxicity against human NCI-H322M cells; outline: as §1
786-0 = assay: Cytotoxicity against human 786-0 cells; outline: as §1
COLO 205 = assay: Cytotoxicity against human COLO205 cells; outline: as §1
[3] = Cytotoxicity against human UO31 cells; outline: as §2
K562 = assay: Cytotoxicity against human K562 cells; outline: as §1
NCI-H460 = assay: Cytotoxicity against human NCI-H460 cells; outline: as §1
MDA-MB-435 = assay: Cytotoxicity against human MDA-MB-435 cells; outline: as §1
U-251 = assay: Cytotoxicity against human U251 cells; outline: as §2
CAKI-1 = assay: Cytotoxicity against human Caki1 cells; outline: as §1
T47D = assay: Cytotoxicity against human T47D cells; outline: as §2
SF-295 = assay: Cytotoxicity against human SF295 cells; outline: as §1
HT-29 = assay: Cytotoxicity against human HT-29 cells; outline: as §1
IGROV-1 = assay: Cytotoxicity against human IGROV1 cells; outline: as §1
NCI-H226 = assay: Cytotoxicity against human NCI-H226 cells; outline: as §1
M14 = assay: Cytotoxicity against human M14 cells; outline: as §1
[4] = Cytotoxicity against human OVCAR4 cells; outline: as §1
SN12C = assay: Cytotoxicity against human SN12C cells; outline: as §1
[5] = Cytotoxicity against human OVCAR3 cells; outline: as §1
A498 = assay: Cytotoxicity against human A498 cells; outline: as §1
A549 = assay: Cytotoxicity against human A549 cells; outline: as §1
PC-3 = assay: Cytotoxicity against human PC3 cells; outline: as §1
[6] = Cytotoxicity against human HCT15 cells; outline: as §1
HL-60(TB) = assay: Cytotoxicity against human HL-60(TB) cells
Outline: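 Tested within the NCI 60-cell-line screen, with GI50 as the read-out. Values are the average of two independent experiments. The lowest concentration tested was 10 nM.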

MDA-MB-468 = assay: Cytotoxicity against human MDA-MB-468 cells; outline: as §1
ACHN = assay: Cytotoxicity against human ACHN cells; outline: as §1
HCT-116 = assay: Cytotoxicity against human HCT116 cells; outline: as §1
LOX IMVI = assay: Cytotoxicity against human LOXIMVI cells; outline: as §1
SF-539 = assay: Cytotoxicity against human SF539 cells; outline: as §1
MOLT-4 = assay: Cytotoxicity against human MOLT4 cells; outline: as §1
BT-549 = assay: Cytotoxicity against human BT549 cells; outline: as §1
MDA-MB-231 = assay: Cytotoxicity against human MDA-MB-231 cells; outline: as §1
[7] = Cytotoxicity against human UACC62 cells; outline: as §2
SK-MEL-5 = assay: Cytotoxicity against human SK-MEL-5 cells; outline: as §1
RXF 393 = assay: Cytotoxicity against human RXF393 cells; outline: as §1
[8] = Cytotoxicity against human EKVX cells; outline: as §1
SK-OV-3 = assay: Cytotoxicity against human SKOV3 cells; outline: as §1
SK-MEL-2 = assay: Cytotoxicity against human SK-MEL-2 cells; outline: as §1
MCF7 = assay: Cytotoxicity against human MCF7 cells; outline: as §1
SNB-75 = assay: Cytotoxicity against human SNB75 cells; outline: as §2
[9] = read-out: pLC50 (the source's name) (converted)

COc1cc(/C=C/c2cc(O)c3cc[nH]c3c2)cc2c1O[C@]1(C)CC[C@@H](O)C(C)(C)[C@H]1C2
GI50 (CCRF-CEM): 0.525 µM
CC50 (CCRF-CEM; [9]): > 100 µM
TGI (CCRF-CEM; read-out: pTGI (converted)): 36.3 µM
GI50 (NCI-H23): 1.7 µM
CC50 (NCI-H23; [9]): 61.7 µM
TGI (NCI-H23; read-out: pTGI (converted)): 8.13 µM
GI50 [1]: 2.57 µM
CC50 [1, 9]: > 100 µM
TGI ([1]; read-out: pTGI (converted)): 33.9 µM
GI50 ([2]; UACC-257): 2.34 µM
CC50 ([2]; UACC-257, read-out: pLC50 (the source's name) (converted)): 28.8 µM
TGI ([2]; UACC-257, read-out: pTGI (converted)): 8.32 µM
GI50 (NCI-H322M): 3.47 µM
CC50 (NCI-H322M; [9]): > 100 µM
TGI (NCI-H322M; read-out: pTGI (converted)): 25.1 µM
GI50 (786-0): 0.372 µM
LC50 (concentration killing 50% of cells) (786-0): 6.31 µM
TGI (786-0; read-out: pTGI (converted)): 1.82 µM
GI50 (COLO 205): 1.26 µM
CC50 (COLO 205; [9]): 11.5 µM
TGI (COLO 205; read-out: pTGI (converted)): 3.39 µM
GI50 ([3]; UO-31): 0.479 µM
LC50 ([3]; UO-31): > 100 µM
TGI ([3]; UO-31, read-out: pTGI (converted)): 2.04 µM
GI50 (K562): 0.708 µM
CC50 (K562; [9]): > 100 µM
TGI (K562; read-out: pTGI (converted)): 20.4 µM
GI50 (NCI-H460): 0.871 µM
CC50 (NCI-H460; [9]): 5.37 µM
TGI (NCI-H460; read-out: pTGI (converted)): 2.29 µM
GI50 (MDA-MB-435): 0.933 µM
CC50 (MDA-MB-435; [9]): 85.1 µM
TGI (MDA-MB-435; read-out: pTGI (converted)): 11.2 µM
GI50 (U-251): 0.479 µM
CC50 (U-251; [9]): > 100 µM
TGI (U-251; read-out: pTGI (converted)): 13.8 µM
GI50 (CAKI-1): 0.741 µM
LC50 (CAKI-1): 20.9 µM
TGI (CAKI-1; read-out: pTGI (converted)): 2.29 µM
GI50 (T47D): 5.01 µM
CC50 (T47D; [9]): 83.2 µM
TGI (T47D; read-out: pTGI (converted)): 22.4 µM
GI50 (SF-295; read-out: GI50): 0.23 µM
GI50 (SF-295; read-out: pGI50 (converted)): 0.234 µM
CC50 (SF-295; [9]): 6.03 µM
TGI (SF-295; read-out: pTGI (converted)): 1 µM
GI50 (HT-29): 0.708 µM
CC50 (HT-29; [9]): 93.3 µM
TGI (HT-29; read-out: pTGI (converted)): 4.07 µM
GI50 (IGROV-1): 2.29 µM
CC50 (IGROV-1; [9]): 60.3 µM
TGI (IGROV-1; read-out: pTGI (converted)): 10.2 µM
GI50 (NCI-H226): 12 µM
CC50 (NCI-H226; [9]): 70.8 µM
TGI (NCI-H226; read-out: pTGI (converted)): 28.8 µM
GI50 (M14): 0.676 µM
CC50 (M14; [9]): 6.17 µM
TGI (M14; read-out: pTGI (converted)): 2.19 µM
GI50 ([4]; OVCAR-4): 3.31 µM
CC50 ([4]; OVCAR-4, read-out: pLC50 (the source's name) (converted)): > 100 µM
TGI ([4]; OVCAR-4, read-out: pTGI (converted)): 34.7 µM
GI50 (SN12C): 7.08 µM
LC50 (SN12C): > 100 µM
TGI (SN12C; read-out: pTGI (converted)): 67.6 µM
GI50 ([5]; OVCAR-3): 1.82 µM
CC50 ([5]; OVCAR-3, read-out: pLC50 (the source's name) (converted)): > 100 µM
TGI ([5]; OVCAR-3, read-out: pTGI (converted)): 10.5 µM
GI50 (A498): 1.55 µM
CC50 (A498; [9]): 56.2 µM
TGI (A498; read-out: pTGI (converted)): 8.91 µM
GI50 (A549): 1.48 µM
TGI (A549; read-out: pTGI (converted)): 3.72 µM
GI50 (PC-3): 0.631 µM
LC50 (PC-3): > 100 µM
TGI (PC-3; read-out: pTGI (converted)): 38 µM
GI50 ([6]; HCT-15): 0.324 µM
CC50 ([6]; HCT-15, read-out: pLC50 (the source's name) (converted)): > 100 µM
TGI ([6]; HCT-15, read-out: pTGI (converted)): 33.9 µM
GI50 (HL-60(TB)): 0.513 µM
CC50 (HL-60(TB); [9]): > 100 µM
TGI (HL-60(TB); read-out: pTGI (converted)): 8.71 µM
GI50 (MDA-MB-468): 2.45 µM
LC50 (MDA-MB-468): > 100 µM
TGI (MDA-MB-468; read-out: pTGI (converted)): 7.59 µM
GI50 (ACHN): 1.1 µM
LC50 (concentration killing 50% of cells) (ACHN): > 100 µM
TGI (ACHN; read-out: pTGI (converted)): 14.1 µM
GI50 (HCT-116): 0.912 µM
CC50 (HCT-116; [9]): 6.03 µM
TGI (HCT-116; read-out: pTGI (converted)): 2.45 µM
GI50 (LOX IMVI): 0.363 µM
CC50 (LOX IMVI; [9]): 4.57 µM
TGI (LOX IMVI; read-out: pTGI (converted)): 1.32 µM
GI50 (SF-539): 0.257 µM
TGI (SF-539; read-out: pTGI (converted)): 1.23 µM
GI50 (MOLT-4): 0.309 µM
CC50 (MOLT-4; [9]): 75.9 µM
TGI (MOLT-4; read-out: pTGI (converted)): 1.78 µM
GI50 (BT-549): 0.178 µM
CC50 (BT-549; [9]): 95.5 µM
TGI (BT-549; read-out: pTGI (converted)): 4.57 µM
GI50 (MDA-MB-231): 1.82 µM
LC50 (MDA-MB-231): > 100 µM
TGI (MDA-MB-231; read-out: pTGI (converted)): 20.9 µM
GI50 ([7]; UACC-62): 2.19 µM
CC50 ([7]; UACC-62, read-out: pLC50 (the source's name) (converted)): 43.7 µM
TGI ([7]; UACC-62, read-out: pTGI (converted)): 7.24 µM
GI50 (SK-MEL-5): 0.195 µM
CC50 (SK-MEL-5; [9]): 1.12 µM
TGI (SK-MEL-5; read-out: pTGI (converted)): 0.457 µM
GI50 (RXF 393): 0.115 µM
LC50 (RXF 393): 0.871 µM
TGI (RXF 393; read-out: pTGI (converted)): 0.316 µM
GI50 [8]: 3.47 µM
CC50 [8, 9]: 91.2 µM
TGI ([8]; read-out: pTGI (converted)): 27.5 µM
GI50 (SK-OV-3): 1.51 µM
LC50 (SK-OV-3): > 100 µM
TGI (SK-OV-3; read-out: pTGI (converted)): 10 µM
GI50 (SK-MEL-2): 1.12 µM
CC50 (SK-MEL-2; [9]): 31.6 µM
TGI (SK-MEL-2; read-out: pTGI (converted)): 7.24 µM
GI50 (MCF7): 1.29 µM
LC50 (MCF7): 51.3 µM
TGI (MCF7; read-out: pTGI (converted)): 20.4 µM
GI50 (SNB-75): 0.269 µM
CC50 (SNB-75; [9]): > 100 µM
TGI (SNB-75; read-out: pTGI (converted)): 4.57 µM
